Results from ChEMBL document CHEMBL5247578, “Effective synthesis of benzimidazoles-imidazo[1,2-a]pyrazine conjugates: A comparative study of mono-and bis-benzimidazoles for antitumor activity” (Eur J Med Chem, 2019).

Assays:
HEK293 [1] = assay: Cytotoxicity against human HEK293 cells assessed as reduction in cell viability at 0.00001 M incubated for 48 hrs by MTT colorimetric assay relative to control; format: toxicity, cell-based; conditions: hek293, 48 h, 10 µM
PC-3 = assay: Antiproliferative activity against human PC-3 cells assessed as cell growth at 0.00000001 M incubated for 48 hrs by SRB assay relative to control; format: functional; conditions: dose 10 nM, read-out: Activity
M14 = assay: Antiproliferative activity against human M14 cells assessed as cell growth at 0.00000001 M incubated for 48 hrs by SRB assay relative to control; format: functional; conditions: dose 10 nM, read-out: Activity
NCI/ADR-RES = assay: Antiproliferative activity against human NCI/ADR-RES cells assessed as cell growth inhibition by measuring lethal concentration incubated for 48 hrs by sulforhodamine B assay; format: functional; conditions: read-out: LC50 (the source's name)
OVCAR-4 [2] = assay: Antiproliferative activity against human OVCAR-4 cells assessed as cell growth at 0.000001 M incubated for 48 hrs by SRB assay relative to control; format: functional; conditions: read-out: Activity
Hs-578T = assay: Antiproliferative activity against human Hs-578T cells assessed as cell growth at 0.00001 M incubated for 48 hrs by SRB assay relative to control; format: functional; conditions: read-out: Activity
How it was run: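 NCI-60 five-dose mode, 10^-4 to 10^-8 M in 10-fold steps. RPMI 1640, 5% FBS, 2 mM L-glutamine; 24 h preincubation, then 48 h drug exposure at 37 °C. Stocks in DMSO at 400× the top concentration, diluted in medium with gentamicin. TCA fixation, SRB staining, absorbance at 515 nm. Percent growth from time-zero (Tz), control (C) and test (Ti) readings.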

MDA-MB-468 = assay: Antiproliferative activity against human MDA-MB-468 cells assessed as cell growth at 0.00001 M incubated for 48 hrs by SRB assay relative to control; format: functional; conditions: read-out: Activity
NCI-H23 = assay: Antiproliferative activity against human NCI-H23 cells assessed as cell growth at 0.00000001 M incubated for 48 hrs by SRB assay relative to control; format: functional; conditions: dose 10 nM, read-out: Activity
NCI-H460 = assay: Antiproliferative activity against human NCI-H460 cells assessed as cell growth at 0.000001 M incubated for 48 hrs by SRB assay relative to control; format: functional; conditions: read-out: Activity
HEK293 [3] = assay: Cytotoxicity against human HEK293 cells assessed as reduction in cell viability at 0.00000001 M incubated for 48 hrs by MTT colorimetric assay relative to control; format: toxicity, cell-based; conditions: hek293, 48 h, 0.01 µM, dose 10 nM
SF-539 [4] = assay: Antiproliferative activity against human SF-539 cells assessed as cell growth at 0.0001 M incubated for 48 hrs by SRB assay relative to control; format: functional; conditions: read-out: Activity
MDA-MB-435 = assay: Antiproliferative activity against human MDA-MB-435 cells assessed as cell growth inhibition by measuring lethal concentration incubated for 48 hrs by sulforhodamine B assay; format: functional; conditions: read-out: LC50 (the source's name)
UO-31 = assay: Growth inhibition against human UO-31 cells incubated for 48 hrs by sulforhodamine B assay; format: functional
MDA-MB-231 [5] = assay: Antiproliferative activity against human MDA-MB-231 cells assessed as cell growth at 0.0000001 M incubated for 48 hrs by SRB assay relative to control; format: functional; conditions: dose 100 nM, read-out: Activity
CCRF-CEM = assay: Antiproliferative activity against human CCRF-CEM cells assessed as cell growth at 0.00000001 M incubated for 48 hrs by SRB assay relative to control; format: functional; conditions: dose 10 nM, read-out: Activity
How it was run: (§1)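 NCI-60 five-dose screen over 10^-4–10^-8 M (10-fold dilutions). Cells grown in RPMI 1640 with 5% FBS and 2 mM L-glutamine, seeded at 5,000–40,000 cells/well and preincubated 24 h. Drug from DMSO stock, 48 h at 37 °C, 5% CO2. Adherent cells TCA-fixed and stained with 0.4% SRB; A515 read. Percent growth = (Ti−Tz)/(C−Tz)×100, or (Ti−Tz)/Tz×100 when Ti<Tz.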

HOP-62 = assay: Antiproliferative activity against human HOP-62 cells assessed as cell growth at 0.000001 M incubated for 48 hrs by SRB assay relative to control; format: functional; conditions: read-out: Activity
How it was run: (§2)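 NCI-60 five-dose screen (10^-4 to 10^-8 M). Cells grown in RPMI 1640 with 5% FBS and 2 mM L-glutamine, plated at 5,000-40,000 cells/well and preincubated 24 h. Drug given from DMSO stock, then 48 h at 37 °C, 5% CO2. For adherent lines, cells fixed with cold TCA, SRB-stained and read at 515 nm. Percent growth taken against time-zero and untreated control.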

OVCAR-3 = assay: Antiproliferative activity against human OVCAR-3 cells assessed as cell growth at 0.0000001 M incubated for 48 hrs by SRB assay relative to control; format: functional; conditions: dose 100 nM, read-out: Activity
MDA-MB-231 [6] = assay: Antiproliferative activity against human MDA-MB-231 cells assessed as cell growth at 0.00001 M incubated for 48 hrs by SRB assay relative to control; format: functional; conditions: read-out: Activity
SF-268 = assay: Growth inhibition against human SF-268 cells incubated for 48 hrs by sulforhodamine B assay; format: functional
MCF7 = assay: Growth inhibition against human MCF7 cells assessed as total growth inhibitory concentration incubated for 48 hrs by sulforhodamine B assay; format: functional
NCI-H322M [7] = assay: Antiproliferative activity against human NCI-H322M cells assessed as cell growth at 0.00000001 M incubated for 48 hrs by SRB assay relative to control; format: functional; conditions: dose 10 nM, read-out: Activity
786-0 = assay: Antiproliferative activity against human 786-0 cells assessed as cell growth at 0.000001 M incubated for 48 hrs by SRB assay relative to control; format: functional; conditions: read-out: Activity; how it was run: as §1
UACC-257 = assay: Growth inhibition against human UACC-257 cells assessed as total growth inhibitory concentration incubated for 48 hrs by sulforhodamine B assay; format: functional
RXF 393 = assay: Antiproliferative activity against human RXF 393 cells assessed as cell growth at 0.000001 M incubated for 48 hrs by SRB assay relative to control; format: functional; conditions: read-out: Activity
TK-10 = assay: Antiproliferative activity against human TK-10 cells assessed as cell growth at 0.000001 M incubated for 48 hrs by SRB assay relative to control; format: functional; conditions: read-out: Activity
NCI-H322M [8] = assay: Antiproliferative activity against human NCI-H322M cells assessed as cell growth at 0.00001 M incubated for 48 hrs by SRB assay relative to control; format: functional; conditions: read-out: Activity
HCT-15 = assay: Antiproliferative activity against human HCT-15 cells assessed as cell growth at 0.00001 M incubated for 48 hrs by SRB assay relative to control; format: functional; conditions: read-out: Activity; how it was run: as §2
BT-549 = assay: Antiproliferative activity against human BT-549 cells assessed as cell growth at 0.0000001 M incubated for 48 hrs by SRB assay relative to control; format: functional; conditions: dose 100 nM, read-out: Activity; how it was run: as §1
OVCAR-4 [9] = assay: Antiproliferative activity against human OVCAR-4 cells assessed as cell growth at 0.0001 M incubated for 48 hrs by SRB assay relative to control; format: functional; conditions: read-out: Activity
SF-539 [10] = assay: Antiproliferative activity against human SF-539 cells assessed as cell growth at 0.000001 M incubated for 48 hrs by SRB assay relative to control; format: functional; conditions: read-out: Activity
A498 = assay: Antiproliferative activity against human A498 cells assessed as cell growth at 0.00001 M incubated for 48 hrs by SRB assay relative to control; format: functional; conditions: read-out: Activity; how it was run: as §1

Compound | Activity (HEK293 [1]) [%] | growth at 0.01 µM (PC-3) [%] | growth at 0.01 µM (M14) [%] | CC50 (NCI/ADR-RES) [µM] | growth at 1 µM (OVCAR-4 [2]) [%] | growth at 10 µM (Hs-578T) [%] | growth at 10 µM (MDA-MB-468) [%] | growth at 0.01 µM (NCI-H23) [%] | growth at 1 µM (NCI-H460) [%] | Activity (HEK293 [3]) [%] | growth at 100 µM (SF-539 [4]) [%] | CC50 (MDA-MB-435) [µM] | GI50 (UO-31) [µM] | growth at 0.1 µM (MDA-MB-231 [5]) [%] | growth at 0.01 µM (CCRF-CEM) [%] | growth at 1 µM (HOP-62) [%] | growth at 0.1 µM (OVCAR-3) [%] | growth at 10 µM (MDA-MB-231 [6]) [%] | GI50 (SF-268) [µM] | TGI (MCF7) [µM] | also measured
COc1ccc(-c2cn3ccnc3c(-c3ccc4ncn(C5CCCCC5)c4c3)n2)cc1 | 16.51 | 96 | 99 | > 100 | 84 | 6 | 21 | 97 | 35 | 13.96 | -19 | > 100 | 1.35 | 101 | 106 | 52 | 99 | 12 | 2.38 | > 100 | growth at 0.01 µM (NCI-H322M [7]): 92%; growth at 1 µM (786-0): 34%; TGI (UACC-257): > 100 µM; growth at 1 µM (RXF 393): 57%; growth at 1 µM (TK-10): 84%; growth at 10 µM (NCI-H322M [8]): 53%; growth at 10 µM (HCT-15): 9%; growth at 0.1 µM (BT-549): 88%; growth at 100 µM (OVCAR-4 [9]): 57%; growth at 1 µM (SF-539 [10]): 35%; growth at 10 µM (A498): 8%
c1ccc(Cn2cnc3ccc(-c4nc(-c5ccc6c(c5)ncn6C5CCCCC5)cn5ccnc45)cc32)cc1 | 14.53 | 95 | 87 | > 100 | 96 | 1 | -49 | 94 | 96 | 12.08 | -38 | > 100 | 1.72 | 98 | 100 | 82 | 100 | -63 | 2.48 | > 100 | growth at 0.01 µM (NCI-H322M [7]): 97%; growth at 1 µM (786-0): 46%; TGI (UACC-257): 4.31 µM; growth at 1 µM (RXF 393): 62%; growth at 1 µM (TK-10): 97%; growth at 10 µM (NCI-H322M [8]): 8%; growth at 10 µM (HCT-15): -13%; growth at 0.1 µM (BT-549): 92%; growth at 100 µM (OVCAR-4 [9]): 14%; growth at 1 µM (SF-539 [10]): 53%; growth at 10 µM (A498): -79%
